Results: ChEMBL document CHEMBL1122702, “Radiohalogen-labeled imaging agents. 3. Compounds for measurement of brain blood flow by emission tomography” (J Med Chem, 1984)

Species: Rattus norvegicus
Experiment: Ratio of distribution of the [131I]-labeled compound at 5 min in rat lung over uptake in blood
Assay type: ADME, organism-based
Settings: other tissue
Procedure, shortened: (§1)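 Male Sprague-Dawley rats (200–300 g, fed ad libitum), ether-anesthetized, got a tail-vein bolus of 0.2 mL saline containing 10–20 μCi 131I compound and were decapitated at the stated time. Organs were weighed and gamma-counted against a serially diluted external standard. Organ/blood ratio was calculated from % dose per gram of organ. Animal numbers per time point were 1–4.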

| Compound | Ratio |
| --- | --- |
| COc1cc(CC(C)NCC#N)c(OC)cc1I (stereo not given) | 24 |

Species: Rattus norvegicus
Experiment: Ratio of distribution of the [131I]-labeled compound at 30 min in rat brain over uptake in blood
Assay type: ADME, organism-based
Settings: 0.5 h
Procedure, shortened: as §1

| Compound | Ratio |
| --- | --- |
| COc1cc(CC(C)NCC#N)c(OC)cc1I (stereo not given) | 2.4 |

Species: Rattus norvegicus
Experiment: Ratio of distribution of the [131I]-labeled compound at 30 min in rat heart over uptake in blood
Assay type: ADME, organism-based
Settings: other tissue, 0.5 h
Procedure, shortened: as §1

| Compound | Ratio |
| --- | --- |
| COc1cc(CC(C)NCC#N)c(OC)cc1I (stereo not given) | 3 |

Species: Rattus norvegicus
Experiment: The distribution of the 131 I-labeled compound at 30 min was evaluated in rat lung as Percent of injected dose per gram in the organ
Assay type: ADME, organism-based
Settings: in vivo, 0.5 h
Procedure, shortened: (§2)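 Male Sprague-Dawley rats (200–300 g, free access to food and water), lightly ether-anesthetized and restrained, received a 0.2 mL saline tail-vein bolus of 10–20 μCi 131I-labeled compound. They were decapitated at the stated time, and organs were excised, weighed and gamma-counted. Percent injected dose was determined against a calibrated external standard made by serial dilution of the injectate. n = 1–4 rats.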

| Compound | Dose [%] |
| --- | --- |
| COc1cc(CC(C)NCC#N)c(OC)cc1I (stereo not given) | 1.9 |

Species: Rattus norvegicus
Experiment: The distribution of the 131 I-labeled compound at 30 min was evaluated in rat kidney as Percent of injected dose per gram in the organ
Assay type: ADME, organism-based
Settings: in vivo, 0.5 h
Procedure, shortened: as §2

| Compound | Dose [%] |
| --- | --- |
| COc1cc(CC(C)NCC#N)c(OC)cc1I (stereo not given) | 1.2 |

Species: Rattus norvegicus
Experiment: The distribution of the 131 I-labeled compound at 5 min was evaluated in rat liver as Percent of injected dose in the total organ
Assay type: ADME, organism-based
Settings: in vivo
Procedure, shortened: as §2

| Compound | Dose [%] |
| --- | --- |
| COc1cc(CC(C)NCC#N)c(OC)cc1I (stereo not given) | 8.4 |

Species: Rattus norvegicus
Experiment: The distribution of the 131 I-labeled compound at 30 min was evaluated in rat liver as Percent of injected dose in the total organ
Assay type: ADME, organism-based
Settings: in vivo, 0.5 h
Procedure, shortened: as §2

| Compound | Dose [%] |
| --- | --- |
| COc1cc(CC(C)NCC#N)c(OC)cc1I (stereo not given) | 9.5 |

Species: Rattus norvegicus
Experiment: Ratio of distribution of the [131I]-labeled compound at 30 min in rat kidney over uptake in blood
Assay type: ADME, organism-based
Settings: other tissue, 0.5 h
Procedure, shortened: as §1

| Compound | Ratio |
| --- | --- |
| COc1cc(CC(C)NCC#N)c(OC)cc1I (stereo not given) | 9.2 |

Species: Rattus norvegicus
Experiment: Ratio of distribution of the [131I]-labeled compound at 5 min in rat kidney over uptake in blood
Assay type: ADME, organism-based
Settings: other tissue
Procedure, shortened: as §1

| Compound | Ratio |
| --- | --- |
| COc1cc(CC(C)NCC#N)c(OC)cc1I (stereo not given) | 15 |

Species: Rattus norvegicus
Experiment: The distribution of the 131 I-labeled compound at 5 min was evaluated in rat heart as Percent of injected dose per gram in the organ
Assay type: ADME, organism-based
Settings: in vivo
Procedure, shortened: as §2

| Compound | Dose [%] |
| --- | --- |
| COc1cc(CC(C)NCC#N)c(OC)cc1I (stereo not given) | 0.52 |

Species: Rattus norvegicus
Experiment: Ratio of distribution of the [131I]-labeled compound at 5 min in rat liver over uptake in blood
Assay type: ADME, organism-based
Settings: other tissue
Procedure, shortened: as §1

| Compound | Ratio |
| --- | --- |
| COc1cc(CC(C)NCC#N)c(OC)cc1I (stereo not given) | 4.8 |

Species: Rattus norvegicus
Experiment: The distribution of the 131 I-labeled compound at 30 min was evaluated in rat kidney as Percent of injected dose in the total organ
Assay type: ADME, organism-based
Settings: in vivo, 0.5 h
Procedure, shortened: as §2

| Compound | Dose [%] |
| --- | --- |
| COc1cc(CC(C)NCC#N)c(OC)cc1I (stereo not given) | 2.2 |

Species: Rattus norvegicus
Experiment: The distribution of the 131 I-labeled compound at 30 min was evaluated in rat heart as Percent of injected dose in the total organ
Assay type: ADME, organism-based
Settings: in vivo, 0.5 h
Procedure, shortened: as §2

| Compound | Dose [%] |
| --- | --- |
| COc1cc(CC(C)NCC#N)c(OC)cc1I (stereo not given) | 0.3 |

Species: Rattus norvegicus
Experiment: The distribution of the 131 I-labeled compound at 5 min was evaluated in rat blood as Percent of injected dose per gram in the organ
Assay type: ADME, organism-based
Settings: in vivo
Procedure, shortened: as §2

| Compound | Dose [%] |
| --- | --- |
| COc1cc(CC(C)NCC#N)c(OC)cc1I (stereo not given) | 0.11 |

Species: Rattus norvegicus
Experiment: The distribution of the 131 I-labeled compound at 30 min was evaluated in rat blood as Percent of injected dose per gram in the organ
Assay type: ADME, organism-based
Settings: in vivo, 0.5 h
Procedure, shortened: as §2

| Compound | Dose [%] |
| --- | --- |
| COc1cc(CC(C)NCC#N)c(OC)cc1I (stereo not given) | 0.13 |

Species: Rattus norvegicus
Experiment: The distribution of the 131 I-labeled compound at 5 min was evaluated in rat brain as Percent of injected dose per gram in the organ
Assay type: ADME, organism-based
Settings: in vivo
Procedure, shortened: as §2

| Compound | Dose [%] |
| --- | --- |
| COc1cc(CC(C)NCC#N)c(OC)cc1I (stereo not given) | 0.3 |

Species: Rattus norvegicus
Experiment: Ratio of distribution of the [131I]-labeled compound at 30 min in rat lung over uptake in blood
Assay type: ADME, organism-based
Settings: other tissue, 0.5 h
Procedure, shortened: as §1

| Compound | Ratio |
| --- | --- |
| COc1cc(CC(C)NCC#N)c(OC)cc1I (stereo not given) | 15 |

Species: Rattus norvegicus
Experiment: The distribution of the 131 I-labeled compound at 30 min was evaluated in rat heart as Percent of injected dose per gram in the organ
Assay type: ADME, organism-based
Settings: in vivo, 0.5 h
Procedure, shortened: as §2

| Compound | Dose [%] |
| --- | --- |
| COc1cc(CC(C)NCC#N)c(OC)cc1I (stereo not given) | 0.39 |

Species: Rattus norvegicus
Experiment: The distribution of the 131 I-labeled compound at 5 min was evaluated in rat liver as Percent of injected dose per gram in the organ
Assay type: ADME, organism-based
Settings: in vivo
Procedure, shortened: as §2

| Compound | Dose [%] |
| --- | --- |
| COc1cc(CC(C)NCC#N)c(OC)cc1I (stereo not given) | 0.53 |

Species: Rattus norvegicus
Experiment: Ratio of distribution of the [131I]-labeled compound at 5 min in rat brain over uptake in blood
Assay type: ADME, organism-based
Settings: not given
Procedure, shortened: as §1

| Compound | Ratio |
| --- | --- |
| COc1cc(CC(C)NCC#N)c(OC)cc1I (stereo not given) | 3 |

Species: Rattus norvegicus
Experiment: Ratio of distribution of the [131I]-labeled compound at 30 min in rat liver over uptake in blood
Assay type: ADME, organism-based
Settings: other tissue, 0.5 h
Procedure, shortened: as §1

| Compound | Ratio |
| --- | --- |
| COc1cc(CC(C)NCC#N)c(OC)cc1I (stereo not given) | 9.2 |

Species: Rattus norvegicus
Experiment: Ratio of distribution of the [131I]-labeled compound at 5 min in rat heart over uptake in blood
Assay type: ADME, organism-based
Settings: other tissue
Procedure, shortened: as §1

| Compound | Ratio |
| --- | --- |
| COc1cc(CC(C)NCC#N)c(OC)cc1I (stereo not given) | 4.7 |

Species: Rattus norvegicus
Experiment: The distribution of the 131 I-labeled compound at 30 min was evaluated in rat brain as Percent of injected dose per gram in the organ
Assay type: ADME, organism-based
Settings: in vivo, 0.5 h
Procedure, shortened: as §2

| Compound | Dose [%] |
| --- | --- |
| COc1cc(CC(C)NCC#N)c(OC)cc1I (stereo not given) | 0.31 |

Species: Rattus norvegicus
Experiment: The distribution of the 131 I-labeled compound at 5 min was evaluated in rat kidney as Percent of injected dose in the total organ
Assay type: ADME, organism-based
Settings: in vivo
Procedure, shortened: as §2

| Compound | Dose [%] |
| --- | --- |
| COc1cc(CC(C)NCC#N)c(OC)cc1I (stereo not given) | 4.8 |

Species: Rattus norvegicus
Experiment: The distribution of the 131 I-labeled compound at 30 min was evaluated in rat liver as Percent of injected dose per gram in the organ
Assay type: ADME, organism-based
Settings: in vivo, 0.5 h
Procedure, shortened: as §2

| Compound | Dose [%] |
| --- | --- |
| COc1cc(CC(C)NCC#N)c(OC)cc1I (stereo not given) | 1.2 |

Species: Rattus norvegicus
Experiment: The distribution of the 131 I-labeled compound at 5 min was evaluated in rat brain as Percent of injected dose in the total organ
Assay type: ADME, organism-based
Settings: in vivo
Procedure, shortened: as §2

| Compound | Dose [%] |
| --- | --- |
| COc1cc(CC(C)NCC#N)c(OC)cc1I (stereo not given) | 0.61 |

Species: Rattus norvegicus
Experiment: The distribution of the 131 I-labeled compound at 5 min was evaluated in rat heart as Percent of injected dose in the total organ
Assay type: ADME, organism-based
Settings: in vivo
Procedure, shortened: as §2

| Compound | Dose [%] |
| --- | --- |
| COc1cc(CC(C)NCC#N)c(OC)cc1I (stereo not given) | 0.69 |

Species: Rattus norvegicus
Experiment: The distribution of the 131 I-labeled compound at 5 min was evaluated in rat kidney as Percent of injected dose per gram in the organ
Assay type: ADME, organism-based
Settings: in vivo
Procedure, shortened: as §2

| Compound | Dose [%] |
| --- | --- |
| COc1cc(CC(C)NCC#N)c(OC)cc1I (stereo not given) | 1.5 |

Species: Rattus norvegicus
Experiment: The distribution of the 131 I-labeled compound at 5 min was evaluated in rat lung as Percent of injected dose per gram in the organ
Assay type: ADME, organism-based
Settings: in vivo
Procedure, shortened: as §2

| Compound | Dose [%] |
| --- | --- |
| COc1cc(CC(C)NCC#N)c(OC)cc1I (stereo not given) | 2.6 |

Species: Rattus norvegicus
Experiment: The distribution of the 131 I-labeled compound at 30 min was evaluated in rat brain as Percent of injected dose in the total organ
Assay type: ADME, organism-based
Settings: in vivo, 0.5 h
Procedure, shortened: as §2

| Compound | Dose [%] |
| --- | --- |
| COc1cc(CC(C)NCC#N)c(OC)cc1I (stereo not given) | 0.61 |
